Experimental data as given in ChEMBL document CHEMBL3272090, “A new type of anticonvulsant: 1-aryl-3-oxotetrahydroisoquinolines” (J Med Chem, 1977).
The source made the active and inactive calls.

Experiments:
[1] = Protective index, ratio of ED50 for neurotoxicity in po dosed mouse by rotarod test to ED50 for anticonvulsant activity in po dosed mouse assessed as protection against maximal electroshock-induced seizures; format: toxicity, organism-based; conditions: in vivo, read-out: Ratio ED50
Method in brief: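 Index calculated as rotarod ED50 divided by MES ED50, both from mice dosed perorally in Tween suspension 3 h before testing.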

Mus musculus [2] = assay: Anticonvulsant activity in po dosed mouse assessed as protection against maximal electroshock-induced seizures pretreated for 3 hrs; format: functional
Method in brief: (§1)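 Mice given compound perorally as a Tween suspension 3 h before maximal electroshock seizure testing (Swinyard method). Median effective dose with 95% confidence limits by Litchfield–Wilcoxon; doses up to 300 mg/kg examined.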

Mus musculus [3] = assay: Neurotoxicity in po dosed mouse by rotarod test; format: toxicity, organism-based; conditions: in vivo
Method in brief: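 Mice dosed perorally with Tween suspension 3 h before rotarod testing for neurotoxicity. Median effective dose with 95% confidence limits by Litchfield–Wilcoxon method.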

Mus musculus [4] = assay: Anticonvulsant activity in po dosed mouse assessed as protection against pentylenetetrazole-induced convulsion pretreated for 3 hrs; format: functional
Method in brief: (§2)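 Peroral dosing in mice as Tween suspension, 3 h before pentylenetetrazole threshold test (Orloff method). Activity taken as a rise in threshold PTZ dose of at least 50% versus saline-pretreated controls.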

[5] = Acute toxicity in po dosed mouse assessed as mortality after 24 hrs; format: organism-based; conditions: in vivo
Mus musculus [6] = assay: Anticonvulsant activity in mouse assessed as protection against maximal electroshock-induced seizures at 300 mg/kg, po pretreated for 3 hrs; format: functional, organism-based; design: dose 300 mg/kg; method in brief: as §1
Mus musculus [7] = assay: Anticonvulsant activity in mouse assessed as protection against pentylenetetrazole-induced convulsion at 300 mg/kg, po pretreated for 3 hrs; format: functional, organism-based; design: dose 300 mg/kg; method in brief: as §2

Row | Structure (SMILES) | selectivity ratio [1] | ED50 (Mus musculus [2]) | ED50 (Mus musculus [3]) | ED50 (Mus musculus [4]) | LD50 at 24 h [5] | Activity (Mus musculus [6]) | Activity (Mus musculus [7])
1 | O=C1NC(=O)C(c2ccccc2)(c2ccccc2)N1 [PHENYTOIN] | 15 | 5.2 mg/kg | 79.5 mg/kg | 26 mg/kg | > 1000 mg/kg | – | –
2 | CCNCC(=O)Nc1ccc(C2NC(=O)C(C)(C)c3ccccc32)cc1 (configuration not stated) | – | – | 760 mg/kg | – | > 2000 mg/kg | inactive | –
3 | CC(C)C1C(=O)NC(c2ccc(NC(=O)CCCN3CCCC3)cc2)c2ccccc21 (configuration not stated) | – | – | 86 mg/kg | – | > 1000 mg/kg | inactive | inactive
4 | CCCNCC(=O)Nc1ccccc1C1NC(=O)Cc2ccccc21 (configuration not stated) | > 11 | 180 mg/kg | > 2000 mg/kg | 300 mg/kg | > 2000 mg/kg | – | –
5 | CC1(C)C(=O)NC(c2ccc(NC(=O)CN)cc2)c2ccccc21 (configuration not stated) | 13 | 32.5 mg/kg | 420 mg/kg | – | > 1000 mg/kg | – | inactive
6 | CCN(CC)CC(=O)Nc1ccc(C2NC(=O)C(C)(C)c3ccccc32)cc1 (configuration not stated) | 15 | 90 mg/kg | 1300 mg/kg | – | 1600 mg/kg | – | inactive
7 | O=C(CCCN1CCCC1)Nc1ccc(C2NC(=O)Cc3ccccc32)cc1 (configuration not stated) | > 9 | 215 mg/kg | > 2000 mg/kg | – | > 2000 mg/kg | – | inactive
8 | CCCNCC(=O)Nc1ccc(C2NC(=O)C(C(C)C)c3ccccc32)cc1 (configuration not stated) | 2.5 | 19.6 mg/kg | 50 mg/kg | – | 600 mg/kg | – | inactive
9 | Cl.Nc1ccc(C2NC(=O)Cc3ccccc32)cc1 (configuration not stated) | 5 | 19 mg/kg | 95 mg/kg | 50 mg/kg | 795 mg/kg | – | –
10 | CC1(C)C(=O)NC(c2ccc(NC(=O)CN3CCCCC3)cc2)c2ccccc21 (configuration not stated) | > 36 | 62 mg/kg | > 2000 mg/kg | – | > 2000 mg/kg | – | inactive
11 | CCCNCC(=O)Nc1ccc(C2NC(=O)C(C)c3ccccc32)cc1 (configuration not stated) | 15 | – | 340 mg/kg | 100 mg/kg | > 1600 mg/kg | – | –
12 | Nc1ccc(Cl)c(C2NC(=O)Cc3ccccc32)c1Cl (configuration not stated) | – | – | > 1000 mg/kg | – | > 1000 mg/kg | inactive | inactive
13 | CNCC(=O)Nc1ccc(C2NC(=O)Cc3ccccc32)cc1 (configuration not stated) | 12 | – | 270 mg/kg | – | 600 mg/kg | – | –
14 | CC1(C)C(=O)NC(c2ccccc2N)c2ccccc21 (configuration not stated) | > 9 | 110 mg/kg | > 1000 mg/kg | – | > 1000 mg/kg | – | –
15 | Cc1ccc2c(c1)C(c1ccc(N)cc1)NC(=O)C2(C)C (configuration not stated) | 15 | 70 mg/kg | 1030 mg/kg | 300 mg/kg | > 1600 mg/kg | – | –
16 | CCCCN(CCCC)CC(=O)Nc1ccc(C2NC(=O)C(C)(C)c3ccccc32)cc1 (configuration not stated) | 10 | 62 mg/kg | 600 mg/kg | – | > 2000 mg/kg | – | inactive

Row | Structure (SMILES) | selectivity ratio [1] | ED50 (Mus musculus [2]) | ED50 (Mus musculus [3]) | ED50 (Mus musculus [4]) | LD50 at 24 h [5] | Activity (Mus musculus [6]) | Activity (Mus musculus [7])
17 | CNCC(=O)Nc1ccc(C2NC(=O)C(C)(C)c3ccccc32)cc1 (configuration not stated) | 24 | – | 600 mg/kg | – | > 2000 mg/kg | – | inactive
18 | Nc1ccccc1C1NC(=O)Cc2ccccc21 (configuration not stated) | 7 | 140 mg/kg | 940 mg/kg | – | > 2000 mg/kg | – | inactive
19 | CC1C(=O)NC(c2ccc(N)cc2)c2ccccc21 (configuration not stated) | 10 | 26 mg/kg | 250 mg/kg | 100 mg/kg | > 2000 mg/kg | – | –
20 | CCCNCC(=O)Nc1ccc(C2NC(=O)Cc3ccccc32)cc1 (configuration not stated) | 24 | 20.6 mg/kg | 490 mg/kg | – | 2000 mg/kg | – | –
21 | CC1(C)C(=O)NC(c2ccc(NC(=O)CN3CCOCC3)cc2)c2ccccc21 (configuration not stated) | > 20 | 78 mg/kg | > 1600 mg/kg | 300 mg/kg | 2000 mg/kg | – | –
22 | O=C1Cc2ccccc2C(c2ccccc2)N1 (configuration not stated) | 7 | 105 mg/kg | 730 mg/kg | – | 1060 mg/kg | – | inactive
23 | CC1(C)C(=O)NC(c2ccc(N)cc2)c2ccccc21 (configuration not stated) | 12 | 20 mg/kg | 240 mg/kg | 100 mg/kg | > 1600 mg/kg | – | –
24 | CCNCC(=O)Nc1ccc(C2NC(=O)Cc3ccccc32)cc1 (configuration not stated) | 51 | – | 520 mg/kg | – | > 1600 mg/kg | – | –
25 | O=C(CN1CCOCC1)Nc1ccc(C2NC(=O)Cc3ccccc32)cc1 (configuration not stated) | > 29 | 55 mg/kg | > 1600 mg/kg | – | > 1600 mg/kg | – | inactive
26 | CCCNCC(=O)Nc1ccc(C2NC(=O)C(C)(C)c3ccccc32)cc1 (configuration not stated) | 14 | – | 435 mg/kg | – | > 1600 mg/kg | – | –
27 | O=C1Cc2ccccc2C(c2ccc(NC(=O)NCc3ccccc3)cc2)N1 (configuration not stated) | > 7 | 275 mg/kg | > 2000 mg/kg | – | > 2000 mg/kg | – | inactive
28 | CC(C)NCC(=O)Nc1ccc(C2NC(=O)C(C)(C)c3ccccc32)cc1 (configuration not stated) | 59 | – | 1600 mg/kg | 100 mg/kg | > 2000 mg/kg | – | –
29 | CC(C)C1C(=O)NC(c2ccc(N)cc2)c2ccccc21 (configuration not stated) | 18 | 20 mg/kg | 358 mg/kg | 20 mg/kg | > 1600 mg/kg | – | –
30 | CC(C)NCC(=O)Nc1ccc(C2NC(=O)Cc3ccccc32)cc1 (configuration not stated) | 26 | – | 270 mg/kg | – | > 1000 mg/kg | – | –
31 | CCCCNCC(=O)Nc1ccc(C2NC(=O)C(C)(C)c3ccccc32)cc1 (configuration not stated) | 14 | 23.5 mg/kg | 335 mg/kg | – | > 2000 mg/kg | – | inactive
32 | O=C(CN1CCCCC1)Nc1ccc(C2NC(=O)Cc3ccccc32)cc1 (configuration not stated) | – | – | > 2000 mg/kg | 300 mg/kg | > 2000 mg/kg | inactive | –
